For data set [1], the system named is Rattus norvegicus. Briefly: Dose normalized AUC in rat at 1 mg/kg, po. In kind it is ADME, organism-based. The arrangement: dose 1 mg/kg, route oral. The conditions noted are these: in vivo. The method in brief:
(§1)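 Rats dosed at 1 mg/kg iv (n = 2) or 1 mg/kg po (n = 3), formulated at 1 mg/mL in PEG 200:water (70:30). Blood concentrations measured by LC/MS/MS after protein precipitation with acetonitrile.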

Data set [2] has as its system Rattus norvegicus. The data set can be described thus: Dose normalized AUC in rat at 1 mg/kg, iv. The note with it: in vivo. The class given is ADME, organism-based. Details: dose 1 mg/kg, route intravenous. The method in brief: as §1
A short description of data set [3]: Half life in rat at 1 mg/kg, iv and 1 mg/lg, po. Details: dose 1 mg/kg, route oral. The class given is ADME, organism-based. The note with it: in vivo. The method in brief: as §1
Data set [4] deals with Rattus norvegicus. Briefly: Volume of distribution at steady state in rat at 1 mg/kg, iv and 1 mg/lg, po. In kind it is ADME, organism-based. Details: dose 1 mg/kg, route oral. The note with it: in vivo. The method in brief:
as §1

A short description of data set [5]: Oral bioavailability in rat at 1 mg/kg. The conditions noted are these: in vivo. In kind it is ADME, organism-based. An outline of the steps:
as §1

The target in data set [6] is T1, Progesterone receptor (Homo sapiens, UniProt P06401).
T1 sequence (P06401 whole entry): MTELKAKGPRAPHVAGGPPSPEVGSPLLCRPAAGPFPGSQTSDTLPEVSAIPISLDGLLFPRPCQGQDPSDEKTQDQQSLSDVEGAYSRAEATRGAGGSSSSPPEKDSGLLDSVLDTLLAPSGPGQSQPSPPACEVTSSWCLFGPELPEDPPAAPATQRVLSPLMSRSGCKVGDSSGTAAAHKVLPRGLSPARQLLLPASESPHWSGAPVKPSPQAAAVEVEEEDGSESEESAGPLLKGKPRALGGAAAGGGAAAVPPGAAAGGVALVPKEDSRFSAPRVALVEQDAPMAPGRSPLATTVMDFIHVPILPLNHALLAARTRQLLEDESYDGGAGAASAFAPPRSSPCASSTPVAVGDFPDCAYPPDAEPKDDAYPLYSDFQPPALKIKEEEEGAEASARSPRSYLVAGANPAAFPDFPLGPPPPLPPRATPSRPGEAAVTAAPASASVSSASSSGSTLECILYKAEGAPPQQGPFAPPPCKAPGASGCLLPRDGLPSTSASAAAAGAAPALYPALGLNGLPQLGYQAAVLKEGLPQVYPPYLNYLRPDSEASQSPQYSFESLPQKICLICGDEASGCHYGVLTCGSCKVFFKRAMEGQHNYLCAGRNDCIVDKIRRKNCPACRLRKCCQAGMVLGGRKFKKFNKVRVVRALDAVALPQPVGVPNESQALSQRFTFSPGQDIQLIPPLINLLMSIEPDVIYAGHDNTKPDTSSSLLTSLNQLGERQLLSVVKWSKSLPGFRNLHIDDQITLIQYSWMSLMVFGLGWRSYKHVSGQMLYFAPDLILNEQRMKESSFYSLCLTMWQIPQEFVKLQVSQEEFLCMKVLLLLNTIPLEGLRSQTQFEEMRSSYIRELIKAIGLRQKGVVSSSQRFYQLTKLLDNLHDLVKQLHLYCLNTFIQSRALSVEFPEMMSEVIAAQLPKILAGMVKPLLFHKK
Briefly: Antagonist activity at progesterone receptor beta (unknown origin) by NH Pro assay.

The target in data set [7] is T1, Progesterone receptor. Briefly: Agonist activity at progesterone receptor beta (unknown origin) by NH Pro assay.
The target in a further data set is Estrogen receptor beta (Homo sapiens, UniProt Q92731). The data set can be described thus: Agonist activity at estrogen receptor beta (unknown origin) by NH Pro assay.
Data set [8] concerns the target T2, Estrogen receptor (Homo sapiens, UniProt P03372).
T2 sequence (P03372 whole entry): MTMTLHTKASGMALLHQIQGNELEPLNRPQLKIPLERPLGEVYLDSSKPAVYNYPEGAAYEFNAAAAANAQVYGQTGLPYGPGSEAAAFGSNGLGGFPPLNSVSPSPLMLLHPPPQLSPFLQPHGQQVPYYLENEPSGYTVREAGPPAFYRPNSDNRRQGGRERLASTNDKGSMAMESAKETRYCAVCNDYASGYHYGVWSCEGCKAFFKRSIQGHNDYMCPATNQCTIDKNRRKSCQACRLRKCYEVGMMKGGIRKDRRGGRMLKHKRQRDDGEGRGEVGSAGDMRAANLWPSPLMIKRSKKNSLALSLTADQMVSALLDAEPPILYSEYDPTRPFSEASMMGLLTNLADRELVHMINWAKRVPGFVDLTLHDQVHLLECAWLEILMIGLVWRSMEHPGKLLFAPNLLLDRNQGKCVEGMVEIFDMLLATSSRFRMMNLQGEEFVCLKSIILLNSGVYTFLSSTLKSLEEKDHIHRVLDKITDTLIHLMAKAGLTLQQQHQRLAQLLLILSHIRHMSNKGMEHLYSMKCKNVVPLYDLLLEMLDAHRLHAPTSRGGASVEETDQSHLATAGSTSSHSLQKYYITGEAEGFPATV
The data set can be described thus: Antagonist activity at estrogen receptor alpha (unknown origin) by NH Pro assay.

Data set [9] concerns the target T2, Estrogen receptor. Briefly: Agonist activity at estrogen receptor alpha (unknown origin) by NH Pro assay.
Another data set has as its target T3, Glucocorticoid receptor (Homo sapiens, UniProt P04150).
T3 sequence (P04150 whole entry): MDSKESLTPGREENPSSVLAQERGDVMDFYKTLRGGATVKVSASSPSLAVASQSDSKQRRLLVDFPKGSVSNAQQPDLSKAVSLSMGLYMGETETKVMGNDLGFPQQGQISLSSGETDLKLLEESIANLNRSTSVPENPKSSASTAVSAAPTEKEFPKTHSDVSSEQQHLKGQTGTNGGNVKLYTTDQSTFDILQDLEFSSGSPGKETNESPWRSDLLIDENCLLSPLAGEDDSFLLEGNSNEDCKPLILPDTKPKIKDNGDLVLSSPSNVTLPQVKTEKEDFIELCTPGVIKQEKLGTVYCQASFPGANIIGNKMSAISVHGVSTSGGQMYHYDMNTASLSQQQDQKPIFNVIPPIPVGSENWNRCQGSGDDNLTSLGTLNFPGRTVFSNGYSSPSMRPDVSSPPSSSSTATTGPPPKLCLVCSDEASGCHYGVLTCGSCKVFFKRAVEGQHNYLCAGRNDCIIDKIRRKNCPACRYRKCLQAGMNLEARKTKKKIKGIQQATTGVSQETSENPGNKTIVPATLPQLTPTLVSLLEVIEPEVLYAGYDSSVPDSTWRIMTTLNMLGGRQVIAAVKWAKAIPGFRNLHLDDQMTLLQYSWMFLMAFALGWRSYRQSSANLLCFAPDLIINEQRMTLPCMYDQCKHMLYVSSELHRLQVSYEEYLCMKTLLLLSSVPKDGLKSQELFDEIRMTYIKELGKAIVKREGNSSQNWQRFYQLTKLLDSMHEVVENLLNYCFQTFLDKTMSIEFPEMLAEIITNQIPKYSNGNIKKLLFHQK
The data set can be described thus: Agonist activity at glucocorticoid receptor (unknown origin) by NH Pro assay.

For orientation: half-life means the time needed for the level to fall by half in the phase considered. High values mean slow loss, low ones fast loss. As usually defined, the bioavailability is dose-corrected exposure relative to a reference, in per cent. The low end stands for poor availability, the high end for good availability. Broadly, the IC50 is the concentration that inhibits the measured activity by half. Low values mean greater potency in that assay, high ones weaker potency in that assay. The term EC50 denotes the concentration giving half of the maximal effect. Read a high EC50 as weaker potency.

Chain of Estrogen receptor beta (Q92731 whole entry): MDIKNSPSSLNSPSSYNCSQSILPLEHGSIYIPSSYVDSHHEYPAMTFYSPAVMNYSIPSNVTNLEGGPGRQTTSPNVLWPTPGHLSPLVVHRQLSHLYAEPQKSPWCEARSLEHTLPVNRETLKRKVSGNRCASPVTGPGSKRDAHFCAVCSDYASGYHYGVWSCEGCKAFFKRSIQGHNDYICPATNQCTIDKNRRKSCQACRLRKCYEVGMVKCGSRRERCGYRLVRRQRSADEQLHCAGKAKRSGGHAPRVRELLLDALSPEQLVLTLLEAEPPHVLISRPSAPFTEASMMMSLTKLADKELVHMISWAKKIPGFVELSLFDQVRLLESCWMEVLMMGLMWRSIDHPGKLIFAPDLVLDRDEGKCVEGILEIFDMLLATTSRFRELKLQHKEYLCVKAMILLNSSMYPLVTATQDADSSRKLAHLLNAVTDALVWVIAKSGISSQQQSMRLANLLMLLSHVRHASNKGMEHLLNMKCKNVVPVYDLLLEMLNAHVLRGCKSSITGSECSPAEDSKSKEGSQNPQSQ

For the compound `COc1cc(CNC(=O)[C@@]2(Cc3ccccc3)OC(=O)N([C@@H]3CCc4ccccc43)C2=O)cc(OC)c1`, the AUC/dose came to 0.24 µM·kg·h/mg in the data set on Rattus norvegicus [1] and 0.89 µM·kg·h/mg in the data set on Rattus norvegicus [2]. In [3], this compound showed a half-life of 2.5 h. Moreover, the Vdss in the data set with Rattus norvegicus [4] turned out to be 4.7 L/kg. Further, the bioavailability in [5] was determined as 28%. In addition, the IC50 against Progesterone receptor [6] came to 8.1 µM; against Estrogen receptor [8], 17 µM. For the same compound, the EC50 at Progesterone receptor [7], at Estrogen receptor beta, at Estrogen receptor [9] and on Glucocorticoid receptor was over 20 µM throughout.

On to `C[C@H](c1ccc(F)cc1)N1C(=O)O[C@](Cc2ccc(F)cc2)(C(=O)NCc2ccc(Cl)c(Cl)c2)C1=O`, for which the AUC/dose in the data set with Rattus norvegicus [1] was found to be 0.24 µM·kg·h/mg; with Rattus norvegicus [2] it was 0.46 µM·kg·h/mg. Also, in data set [3], the half-life is 2.3 h. The same compound showed a Vdss with Rattus norvegicus [4] of 7.9 L/kg. The same compound came in with a bioavailability in data set [5] of 63%. The figures for the IC50 on Progesterone receptor [6] and against Estrogen receptor [8] were 3.6 µM and 7.3 µM, respectively. The EC50 on Progesterone receptor [7], at Estrogen receptor beta, at Estrogen receptor [9] and at Glucocorticoid receptor was over 20 µM throughout.

The record behind these values is ChEMBL document CHEMBL2407028, “Discovery of novel oxazolidinedione derivatives as potent and selective mineralocorticoid receptor antagonists” (Bioorg Med Chem Lett, 2013).
